HTRA1 inhibitor: inhibitors of human serine peptidase HTRA1; AID 504803; recombinant HTRA1, FP-rhodamine activity-based probe, fluorescence polarization; Q92743; actives 0.5% (n = 340,000); inhibition, % at 5.96 µM; in the data active = inhibition above about 36%
SIAE inh: blocks human sialic acid acetylesterase. Q9HAT2. SIAE FP-Rh probe binding, fluorescence polarization. inhibition, % at 9.66 µM. actives 0.69% (n = 370,000). AID 1053197;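 active = inhibition above a cutoff: mean of compounds within the control limits plus 3 SD of those, cut at about 17% in these data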
Target sequence (Q9HAT2 whole entry, looked up): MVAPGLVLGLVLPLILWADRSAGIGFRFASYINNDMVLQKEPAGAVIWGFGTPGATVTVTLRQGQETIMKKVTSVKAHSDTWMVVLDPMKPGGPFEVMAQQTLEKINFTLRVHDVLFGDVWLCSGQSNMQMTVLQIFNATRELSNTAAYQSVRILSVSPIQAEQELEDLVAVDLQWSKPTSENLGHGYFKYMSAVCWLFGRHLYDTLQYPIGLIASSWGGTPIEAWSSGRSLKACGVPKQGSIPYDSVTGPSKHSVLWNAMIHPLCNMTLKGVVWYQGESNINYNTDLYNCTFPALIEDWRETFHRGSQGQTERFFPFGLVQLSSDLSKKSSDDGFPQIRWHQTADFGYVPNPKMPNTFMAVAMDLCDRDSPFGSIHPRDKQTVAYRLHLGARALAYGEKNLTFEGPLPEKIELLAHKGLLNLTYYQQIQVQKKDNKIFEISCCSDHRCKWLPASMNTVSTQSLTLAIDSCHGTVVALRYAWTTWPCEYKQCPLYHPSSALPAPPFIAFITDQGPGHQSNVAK
PRMT1 inh: PRMT1 (human) inhibition, primary screen | Q99873 | recombinant PRMT1, activity-based probe fluorescence polarization | inhibition, % at 2.79 µM | actives 1.3% (n = 370,000) | AID 652257;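 active = inhibition above about 21% made by adding two undisclosed values, limit read from the data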
TCR CD3 inh: human TCR-CD3 binding inhibition. TAMRA-labeled TCR probe fluorescence, biochemical. inhibition, % at 9.4 µM. actives 0.37% (n = 360,000). AID 651800; in the data active = inhibition above about 19%;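 note: recombinant mutant TCR 2C K166C tagged with TAMRA read by polarization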
mABHD4 FP: inhibits mouse alpha/beta hydrolase domain 4 | purified mABHD4, FP-Rh probe fluorescence polarization | inhibition, % at 8.92 µM | actives 0.54% (n = 370,000);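 active = inhibition exceeding the mean over every tested compound plus 3 SD, cut at about 30% in these data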
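Assay system: mABHD4 protein; medium: HEPES pH 7.0, NaCl, Pluronic buffer; dosing: 8.92 µM, single dose; schedule: 45 min + 60 min at 25 °C; signal: FP readout, ex 525 nm / em 598 nm; read-out: normalized percent inhibition of probe labeling; repeats: single replicate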
rCAG RNA binder: binds r(CAG) RNA repeats; inhibition, % at 3 µM; r(CAG) RNA repeat, TO-PRO-1 dye displacement fluorescence; actives 1.3% (n = 370,000);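 active = inhibition above the plate cutoff, the mean of all test compounds on that plate plus 3 SD, cut at about 35% in these data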;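 note: higher means more dye released from RNA so lower well fluorescence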
PRMT1 inh conf: confirmation of human PRMT1 inhibitors. recombinant His-PRMT1, activity-based probe fluorescence polarization. shares compounds with PRMT1 inh. actives 42% (n = 3,300). inhibition, % at 2.79 µM;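 active = mean inhibition across replicates above the hit cutoff derived for the earlier primary screen, cut at about 22% in these data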
Each line names hits and unclear results; the compound was inactive in the other large screens (follow-up assays come after a bar, where shown). This is a sample that favours compounds with a hit; in the whole collection about 3.5% have one here.

COCCNC(=O)CN1C(=O)NC2(CCOc3ccccc32)C1=O (stereo unspecified)	none
Cc1ccc(C)c(Cn2c(=O)n(CCCC(=O)NCc3ccco3)c(=O)c3ccccc32)c1	PRMT1 inh 101.9 | PRMT1 inh conf inactive
CS(=O)(=O)c1ncc(Cl)c(C(=O)Nc2ccc3ccccc3c2)n1	PRMT1 inh 50 | PRMT1 inh conf 35
CC(C)CN1C(=O)C[C@@]2(C(=O)N(C)c3ccc(NS(=O)(=O)C4CC4)cc32)C1c1ccccc1 (stereo partly specified)	none (no result: HTRA1 inhibitor, TCR CD3 inh)
CC(C)CN(C(=O)CSc1nc(-c2ccccc2)cn1N)c1c(N)n(Cc2ccccc2)c(=O)[nH]c1=O	PRMT1 inh 25.5 | PRMT1 inh conf inactive
O=C(NCc1cccc2ccccc12)C1CCCN(c2nc3ccccc3o2)C1 (stereo unspecified)	none (no result: HTRA1 inhibitor, TCR CD3 inh)
CCOC(=O)c1c(S(=O)(=O)N2CCN(C)CC2)c(C)n(C)c1C	none
CCOc1ccc(NC(=O)CN2CCCN(c3ccc(OC)cc3)CC2)cc1	none (no result: HTRA1 inhibitor, TCR CD3 inh)
CCN(C(=O)CSc1nnc(-c2ccc(OC)cc2)n1N)c1c(N)n(Cc2ccccc2)c(=O)[nH]c1=O	PRMT1 inh 36.0 | PRMT1 inh conf 28.4
CCOC(=O)CC(=O)CSc1nccc(-c2cccnc2)n1	PRMT1 inh 37.9 | PRMT1 inh conf inactive
COc1ccc2nc(NC(=O)C(NS(=O)(=O)c3cccs3)C(C)C)sc2c1 (stereo unspecified)	none
O=c1oc2ccccc2cc1-c1nc2ccccc2o1	none
O=C(CN1CCN(c2ccc(O)cc2)CC1)NC(c1ccccc1)c1ccccc1	PRMT1 inh 25.3 | PRMT1 inh conf inactive
Cc1ccc(Cl)cc1NC(=O)CSC(N)=O	PRMT1 inh 41.3 | PRMT1 inh conf 99.4
COc1cc(/C=N/n2c(C)n[nH]c2=S)ccc1OCc1ccc(F)cc1	none
Cc1ccc(S(=O)(=O)N/N=C\c2cn(-c3ccccc3)nc2-c2ccccc2)cc1	none
CCOC(=O)C1CCCN(C2CC(=O)N(c3ccc(N4C(=O)CC(N5CCCC(C(=O)OCC)C5)C4=O)cc3)C2=O)C1 (stereo unspecified)	none
O=C(NC1CCCC1)c1cc2nc(-c3ccco3)cc(C(F)(F)F)n2n1	none
COc1ccc(NC(=O)C(CCCCNC(=O)OC(C)(C)C)NC2(C(=O)NCCc3c[nH]c4ccccc34)CCCCC2)cc1 (stereo unspecified)	none (no result: HTRA1 inhibitor, TCR CD3 inh, rCAG RNA binder)
CCCCN=Cc1sc2ccc(OCC)cc2c1O	PRMT1 inh 30.2 | PRMT1 inh conf 31.6
Cc1nn(C)c(C)c1N1C(=O)c2cccc3c(Br)ccc(c23)C1=O	PRMT1 inh 56.5 | PRMT1 inh conf inactive
CC(=O)Nc1ccc(C2=NNC(=Nc3ccc(S(=O)(=O)N4CCOCC4)cc3)SC2)cc1	PRMT1 inh 60.1 | PRMT1 inh conf 85.7
O=C1NC(=O)/C(=C\c2ccc(N3CCOCC3)o2)N1	PRMT1 inh 30 | PRMT1 inh conf inactive
Cc1ccc(S(=O)(=O)NCC2CCN(C(=O)C(=O)c3cc4ccccc4o3)CC2)cc1	none (no result: HTRA1 inhibitor)
c1coc(-c2cc3nc(NCc4ccc5c(c4)OCO5)ccn3n2)c1	PRMT1 inh 31.6 (no result: HTRA1 inhibitor) | PRMT1 inh conf inactive
CCc1cc(C(=O)Nc2ccc(OC)nc2)sc1C	PRMT1 inh 26.4 | PRMT1 inh conf inactive
COc1ccc(-n2c(SCC(=O)Nc3ccccc3-c3ccccc3)nnc2-c2ccco2)cc1	none (no result: HTRA1 inhibitor, TCR CD3 inh)
Cc1ccc(/C=c2\sc3nc(-c4ccco4)nn3c2=O)o1	none (no result: SIAE inh, PRMT1 inh, TCR CD3 inh, mABHD4 FP, rCAG RNA binder)
Cc1cccc(C(=O)Nc2nc3ncccn3c2-c2ccc(F)cc2)c1	none (no result: HTRA1 inhibitor, TCR CD3 inh)
CCOC(=O)Cn1cc(CN2CCS(=O)(=O)N(Cc3ccc(OC)cc3)C(C(=O)OC)C2)nn1 (stereo unspecified)	none (no result: HTRA1 inhibitor, TCR CD3 inh)
COc1ccc(CC(=O)Nc2ncc([N+](=O)[O-])s2)cc1OC	PRMT1 inh 46.6 | PRMT1 inh conf inactive
Brc1ccc(C2NCCS2)cc1 (stereo unspecified)	PRMT1 inh 32 | PRMT1 inh conf inactive
O=Cc1s/c(=N\S(=O)(=O)c2ccccc2)n(CCCCl)c1Cl	PRMT1 inh 43 | PRMT1 inh conf 37
O=C1CCSc2c1ccc1ccccc21	PRMT1 inh 29.3 | PRMT1 inh conf inactive
C=CS(=O)(=O)c1sc(Cl)c(N2CCOCC2)c1[N+](=O)[O-]	PRMT1 inh 68 | PRMT1 inh conf 82
O=C(c1ccncc1F)N1CCC(n2nnc3ncccc32)CC1	none (no result: HTRA1 inhibitor, TCR CD3 inh)
O=C1CC(N2CCC(c3nc4ccccc4[nH]3)CC2)C(=O)N1c1ccccc1F (stereo unspecified)	PRMT1 inh 32 | PRMT1 inh conf inactive
Cc1nnc(SCC2=C(C(=O)O)N3C(=O)C(NC(=O)Cn4nc(C(F)F)cc4C)C3SC2)s1 (stereo unspecified)	PRMT1 inh 25 | PRMT1 inh conf 29
CNC(=O)/C=C1\NC(C)(C)Cc2ccccc21	PRMT1 inh 40.9 | PRMT1 inh conf 55.1
O=C(NCC(c1ccco1)N1CCCCC1)C(c1ccccc1)c1ccccc1 (stereo unspecified)	none
COc1ccc(N2CCN(CCCNC(=O)CCOC(C)(C)C)CC2)cc1	none (no result: HTRA1 inhibitor, TCR CD3 inh)
NC1=NC(=O)CC(C(=O)NCCc2ccccc2)S1 (stereo unspecified)	PRMT1 inh 29.7 | PRMT1 inh conf inactive
O=C(CSC1=NCCS1)Nc1ccc(S(=O)(=O)N2CCCCCC2)cc1	PRMT1 inh 38 | PRMT1 inh conf 52
O=C(c1ccc(-c2ccc([N+](=O)[O-])cc2)o1)N1CCCCC1	PRMT1 inh 45.7 | PRMT1 inh conf inactive
O=C1[C@H]2C[C@@]3(n4ccc5ccccc54)c4ccccc4N(S(=O)(=O)c4ccccc4)[C@H]3N2C(=O)CN1Cc1ccccc1	none (no result: HTRA1 inhibitor, TCR CD3 inh)
O=C(CSc1nnc(CNC(=O)c2ccco2)o1)Nc1nc2ccccc2s1	PRMT1 inh 56.4 | PRMT1 inh conf inactive
CN(C)CCCN1C(=O)c2cccc3c(Br)ccc(c23)C1=O	PRMT1 inh 38.1 | PRMT1 inh conf inactive
Cc1cccc(Cn2c(C(=O)OC(C)C)cc3c2ccn3C)c1	PRMT1 inh 36.0 | PRMT1 inh conf inactive
CC1(C)CC(=O)C2=C(C1)Nc1ccccc1NC2	PRMT1 inh 25.0 | PRMT1 inh conf inactive
CC(=O)CC[C@@H]1CC[C@]2(CCCN(C(=O)C(C)(C)C)C2)O1	none (no result: HTRA1 inhibitor, TCR CD3 inh)
O=S1(=O)c2c(NCc3ccco3)cccc2Oc2ccccc2CN1Cc1cn(Cc2cccc(F)c2)nn1	none (no result: HTRA1 inhibitor, TCR CD3 inh)
O=C(CSc1ccc(-c2ccco2)nn1)Nc1ccccc1	none
COCO[C@@H]1CC(CO)=C[C@H]2OCO[C@H]21	none (no result: HTRA1 inhibitor, TCR CD3 inh, rCAG RNA binder)
CSCCC(NC(=O)COc1ccccc1)C(=O)N1CCN(c2ccccc2Cl)CC1 (stereo unspecified)	none
COc1ccc(Cc2c(-c3ccco3)nc3ccc(Cl)cn23)c(C)c1	PRMT1 inh 27 (no result: HTRA1 inhibitor) | PRMT1 inh conf inactive
COc1ccc(CCNC2CC(=O)N(CCc3ccc(OC)c(OC)c3)C2=O)cc1 (stereo unspecified)	PRMT1 inh 77.6 | PRMT1 inh conf inactive
COCCNC(=O)c1cc(-c2ccccc2)sc1N	PRMT1 inh 31.9 (no result: HTRA1 inhibitor) | PRMT1 inh conf inactive
S=c1nc(C23CC4CC(CC(C4)C2)C3)[nH][nH]1	PRMT1 inh 33.6 | PRMT1 inh conf inactive
CC[n+]1c(/C=C2\C=C(C)CC(C)(C)C2)sc2ccccc21	PRMT1 inh 44 | PRMT1 inh conf inactive
C=CC[C@@H]1NN2C(=O)[C@@H](CCCC)[C@@H]3c4ccccc4C=NN3[C@@H]2c2ccccc21	none (no result: HTRA1 inhibitor, TCR CD3 inh)
O=C(CC(Nc1cccc(Cl)c1Cl)C(=O)O)c1ccccc1 (stereo unspecified)	PRMT1 inh 29 | PRMT1 inh conf inactive

Screening results as filed in PubChem.
